This note sets out measurements from ChEMBL document CHEMBL2169836 (J Med Chem, 2012).

The structures appear in SMILES notation. Activity calls are given as the source filed them. The calls are words filed in the database; no cut-off is given here. Where only a bound is given, the exact number is not on record here.

The nature of series [1]: Mean resident time in jugular and femoral vein precannulated Sprague-Dawley rat at 1 mg/kg, iv by LC/MS/MS analysis. The class given is ADME, organism-based. On the set-up: dose 1 mg/kg, route intravenous. As to conditions: in vivo.
The next series has as its system Rattus norvegicus. The experiment in a line: Clearance in jugular and femoral vein precannulated Sprague-Dawley rat at 1 mg/kg, iv by LC/MS/MS analysis relative to hepatic blood flow. The class given is ADME, organism-based, Liver. Further details: dose 1 mg/kg, route intravenous. As to conditions: in vivo.
Series [2] concerns the target Sodium/hydrogen exchanger 1 (Homo sapiens, UniProt P19634). The experiment in a line: Inhibition of NHE1 in human HT-29 cells assessed as intracellular pH change after 30 mins. It is filed as cell-based.
Series [3] can be described thus: Volume of distribution at steady state in jugular and femoral vein precannulated Sprague-Dawley rat at 1 mg/kg, iv by LC/MS/MS analysis. The class given is ADME, organism-based. The conditions noted are these: in vivo, read-out: Vdss. Further details: dose 1 mg/kg, route intravenous.
The nature of series [4]: Oral bioavailability in jugular and femoral vein precannulated Sprague-Dawley rat plasma at 5 mg/kg by LC/MS/MS analysis. The class given is ADME, organism-based.
The subject of a further series is Caco-2. Description: Efflux ratio of permeability from […] side in human Caco2 cells at 10 uM up to 150 mins. It is filed as ADME, cell-based. As to conditions: caco-2, 2.5 h. In general terms: Caco-2 monolayers are a common model of the intestinal barrier.
For series [5], the system named is Salmonella typhimurium. Description: Genotoxicity in Salmonella typhimurium TA1535 up to 5000 ug/plate by Ames test in the absence of S9 fraction. It is filed as toxicity, organism-based. As to conditions: salmonella enterica subsp. enterica serovar typhimurium.
In series [6] the test system is Escherichia coli. The experiment in a line: Genotoxicity in Escherichia coli WP2 expressing uvrA up to 5000 ug/plate by Ames test in absence of S9 fraction. It is filed as toxicity, organism-based. For orientation: The Ames test detects mutagens through reverse mutation in bacteria.
The subject of series [7] is Heart. The experiment in a line: Inhibition of ischemia reperfusion injury-induced decrease in left ventricular developed pressure in Langendorff isolated perfused Sprague-Dawley rat heart at 10 nM after 30 mins. It is filed as functional. Further details: scale not given: the % may be the effect or the level left. In short, it runs like this: (§1)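 In the isolated perfused rat heart ischemia-reperfusion model, compound was present in the perfusate. Recovery of left ventricular developed pressure was expressed as % of baseline pressure, 30 min postreperfusion, against vehicle control. Left ventricular end diastolic pressure was also monitored.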

The nature of series [8]: Permeability of the compound by PAMPA. The class given is ADME. As to conditions: read-out: permeability. Put shortly:
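Donor buffers were set to pH 5.0, 6.2 and 7.4 with NaOH, and ASB7.4 buffer was used as acceptor. Filters (0.45 pore, 125 μm thick) were lipid-coated. A 10 mM DMSO stock was diluted to 41.7 μM in donor buffer. The sandwich was incubated 4 h without stirring. Reference, donor and acceptor concentrations were read in duplicate by UV plate reader, and ratings were assigned from permeation velocity.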
(In PAMPA a lipid-coated filter parts donor from acceptor wells.)

Series [9] relates to Salmonella typhimurium. The experiment in a line: Genotoxicity in Salmonella typhimurium TA1537 up to 5000 ug/plate by Ames test in the absence of S9 fraction. It is filed as toxicity, organism-based. As to conditions: salmonella enterica subsp. enterica serovar typhimurium.
For series [10], the system named is Salmonella typhimurium. The experiment in a line: Genotoxicity in Salmonella typhimurium TA1537 up to 5000 ug/plate by Ames test in the presence of S9 fraction. The class given is toxicity, organism-based. The conditions noted are these: salmonella enterica subsp. enterica serovar typhimurium.
The subject of series [11] is Escherichia coli. The experiment in a line: Genotoxicity in Escherichia coli WP2 expressing uvrA up to 5000 ug/plate by Ames test in presence of S9 fraction. The class given is toxicity, organism-based.
The nature of series [12]: Oral bioavailability in overnight fasted Beagle dog at 5 mg/kg. It is filed as ADME, organism-based, Canis lupus familiaris. As to conditions: in vivo.
Another series relates to HeLa. The experiment in a line: Cytotoxicity against human HeLa cells up to 100 uM after 24 hrs. The class given is cell-based.
The test system of series [13] is Heart. Description: Inhibition of ischemia reperfusion injury-induced decrease in left ventricular developed pressure in Langendorff isolated perfused Sprague-Dawley rat heart at 100 nM after 30 mins. The class given is functional. Further details: scale not given: the % may be the effect or the level left. Put shortly:
as §1

Series [14] relates to Salmonella typhimurium. Description: Genotoxicity in Salmonella typhimurium TA100 up to 5000 ug/plate by Ames test in the absence of S9 fraction. As to conditions: salmonella enterica subsp. enterica serovar typhimurium. It is filed as toxicity, organism-based.
In the next series the test system is Canis familiaris. The experiment in a line: Clearance in overnight fasted Beagle dog at 1 mg/kg, iv relative to hepatic blood flow. It is filed as ADME, organism-based, Canis lupus familiaris, Liver. Further details: dose 1 mg/kg, route intravenous. The conditions noted are these: in vivo.
The subject of series [15] is Salmonella typhimurium. The experiment in a line: Genotoxicity in Salmonella typhimurium TA98 up to 5000 ug/plate by Ames test in the absence of S9 fraction. It is filed as toxicity, organism-based. The conditions noted are these: salmonella enterica subsp. enterica serovar typhimurium.
Series [16] can be described thus: Metabolic stability in human liver microsomes at 1 uM up to 60 mins by LC/MS/MS analysis relative to hepatic blood flow. It is filed as ADME, Microsome. As to conditions: read-out: Stability.
The next series concerns the target Cytochrome P450 2C19 (Homo sapiens, UniProt P33261). The experiment in a line: Inhibition of CYP2C19 in human liver microsomes using 7-ethoxy-3-cyanocoumarin as substrate after 45 mins by LC/MS/MS analysis. The class given is ADME, Microsome.
Series [17] concerns Salmonella typhimurium. Description: Genotoxicity in Salmonella typhimurium TA98 up to 5000 ug/plate by Ames test in the presence of S9 fraction. As to conditions: salmonella enterica subsp. enterica serovar typhimurium. The class given is toxicity, organism-based.
Series [18] is described as follows: Volume of distribution at steady state in overnight fasted Beagle dog at 1 mg/kg, iv. The conditions noted are these: in vivo, read-out: Vdss. Further details: dose 1 mg/kg, route intravenous. It is filed as ADME, organism-based, Canis lupus familiaris.
In series [19] the target is T1, Sodium/hydrogen exchanger 3 (Homo sapiens) (UniProt P48764).
T1 sequence (whole entry): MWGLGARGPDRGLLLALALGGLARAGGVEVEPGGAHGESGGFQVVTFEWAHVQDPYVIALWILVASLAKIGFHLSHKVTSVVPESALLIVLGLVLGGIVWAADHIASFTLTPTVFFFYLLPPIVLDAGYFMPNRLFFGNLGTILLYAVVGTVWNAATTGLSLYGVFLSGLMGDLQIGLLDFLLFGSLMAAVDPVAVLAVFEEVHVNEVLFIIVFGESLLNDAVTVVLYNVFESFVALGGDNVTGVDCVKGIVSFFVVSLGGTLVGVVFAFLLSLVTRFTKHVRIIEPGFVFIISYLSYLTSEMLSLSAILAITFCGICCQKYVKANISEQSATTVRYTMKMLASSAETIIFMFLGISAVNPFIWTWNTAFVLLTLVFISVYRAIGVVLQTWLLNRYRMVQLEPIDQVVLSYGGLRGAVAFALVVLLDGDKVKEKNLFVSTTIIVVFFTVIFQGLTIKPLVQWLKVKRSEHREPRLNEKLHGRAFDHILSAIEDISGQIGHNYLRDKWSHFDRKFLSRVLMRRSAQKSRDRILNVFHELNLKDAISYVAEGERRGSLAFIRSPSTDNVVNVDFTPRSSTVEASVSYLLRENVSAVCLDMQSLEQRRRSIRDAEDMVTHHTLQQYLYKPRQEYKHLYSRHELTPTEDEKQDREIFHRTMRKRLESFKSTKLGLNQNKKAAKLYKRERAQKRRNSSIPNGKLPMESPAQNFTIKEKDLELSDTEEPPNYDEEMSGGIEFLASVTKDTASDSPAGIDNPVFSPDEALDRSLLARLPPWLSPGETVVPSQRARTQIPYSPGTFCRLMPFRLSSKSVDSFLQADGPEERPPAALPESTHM
Description: Inhibition of NHE3 transfected in Chinese hamster PS120 assessed as intracellular pH change up to 16 uM. The class given is cell-based.

The test system of another series is U-937. The experiment in a line: Induction of phopspholipidosis in human U937 cells up to 50 uM after 24 hrs by Nile red flow cytometry assay. As to conditions: u-937, 24 h. It is filed as cell-based.
The subject of series [20] is Salmonella typhimurium. Description: Genotoxicity in Salmonella typhimurium TA100 up to 5000 ug/plate by Ames test in the presence of S9 fraction. The conditions noted are these: salmonella enterica subsp. enterica serovar typhimurium. The class given is toxicity, organism-based.
Series [21] in a line: Metabolic stability in rat liver microsomes at 1 uM up to 60 mins by LC/MS/MS analysis relative to hepatic blood flow. The conditions noted are these: read-out: Stability. The class given is ADME, Microsome.
Series [22] is described as follows: Mean resident time in overnight fasted Beagle dog at 1 mg/kg, iv. Further details: dose 1 mg/kg, route intravenous. The class given is ADME, organism-based, Canis lupus familiaris. The conditions noted are these: in vivo.
The next series has as its target Cytochrome P450 2C9 (Homo sapiens, UniProt P11712). Description: Inhibition of CYP2C9 in human liver microsomes using 7-methoxy-4-(trifluoromethyl)-coumarin as substrate after 45 mins by LC/MS/MS analysis. The class given is ADME, Microsome.
The target in series [23] is T2, Cytochrome P450 3A4 (Homo sapiens, UniProt P08684). Description: Inhibition of CYP3A4 in human liver microsomes using 7-benzyloxy-4-(trifluoromethyl)-coumarin as substrate after 30 mins by LC/MS/MS analysis. It is filed as ADME, Microsome.
Another series deals with Cytochrome P450 2D6 (Homo sapiens, UniProt P10635). The experiment in a line: Inhibition of CYP2D6 in human liver microsomes using 3-[2-(N,N-diethyl-N-methylamino)ethyl]-7- methoxy-4-methylcoumarin as substrate after 45 mins by LC/MS/MS analysis. It is filed as ADME, Microsome.
For series [24], the system named is Salmonella typhimurium. The experiment in a line: Genotoxicity in Salmonella typhimurium TA1535 up to 5000 ug/plate by Ames test in the presence of S9 fraction. It is filed as toxicity, organism-based. As to conditions: salmonella enterica subsp. enterica serovar typhimurium.
Series [25] concerns the target Voltage-gated inwardly rectifying potassium channel KCNH2 (Homo sapiens, UniProt Q12809). Description: Inhibition of human ERG expressed in HEK 293 cells by PatchXpress assay. It is filed as cell-based, HEK293.
Series [26] has as its target T2, Cytochrome P450 3A4. Description: Activation of CYP3A4 expressed in DPX cells co-transfected with human PXR at 0.1 to 10 uM. The class given is ADME, cell-based.

In general, MRT refers to the average time that molecules of a dose stay in the body. The IC50 is the concentration that inhibits the measured activity by half. One may read the bioavailability as dose-corrected exposure relative to a reference, in per cent.

T2 sequence (P08684 whole entry): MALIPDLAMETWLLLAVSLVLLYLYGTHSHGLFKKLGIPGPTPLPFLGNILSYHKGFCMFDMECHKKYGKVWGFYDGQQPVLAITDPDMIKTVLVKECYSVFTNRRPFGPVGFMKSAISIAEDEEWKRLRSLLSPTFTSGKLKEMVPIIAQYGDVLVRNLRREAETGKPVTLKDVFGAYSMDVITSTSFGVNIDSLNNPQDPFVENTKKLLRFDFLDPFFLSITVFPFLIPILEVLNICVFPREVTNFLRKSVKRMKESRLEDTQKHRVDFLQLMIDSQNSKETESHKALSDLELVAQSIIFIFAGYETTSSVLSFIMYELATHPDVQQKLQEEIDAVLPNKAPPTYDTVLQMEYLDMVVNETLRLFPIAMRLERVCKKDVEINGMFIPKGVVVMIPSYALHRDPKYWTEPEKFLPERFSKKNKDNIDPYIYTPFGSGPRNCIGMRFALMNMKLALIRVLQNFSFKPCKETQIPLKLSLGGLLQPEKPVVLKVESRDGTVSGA
Sodium/hydrogen exchanger 1, sequence (P19634 whole entry): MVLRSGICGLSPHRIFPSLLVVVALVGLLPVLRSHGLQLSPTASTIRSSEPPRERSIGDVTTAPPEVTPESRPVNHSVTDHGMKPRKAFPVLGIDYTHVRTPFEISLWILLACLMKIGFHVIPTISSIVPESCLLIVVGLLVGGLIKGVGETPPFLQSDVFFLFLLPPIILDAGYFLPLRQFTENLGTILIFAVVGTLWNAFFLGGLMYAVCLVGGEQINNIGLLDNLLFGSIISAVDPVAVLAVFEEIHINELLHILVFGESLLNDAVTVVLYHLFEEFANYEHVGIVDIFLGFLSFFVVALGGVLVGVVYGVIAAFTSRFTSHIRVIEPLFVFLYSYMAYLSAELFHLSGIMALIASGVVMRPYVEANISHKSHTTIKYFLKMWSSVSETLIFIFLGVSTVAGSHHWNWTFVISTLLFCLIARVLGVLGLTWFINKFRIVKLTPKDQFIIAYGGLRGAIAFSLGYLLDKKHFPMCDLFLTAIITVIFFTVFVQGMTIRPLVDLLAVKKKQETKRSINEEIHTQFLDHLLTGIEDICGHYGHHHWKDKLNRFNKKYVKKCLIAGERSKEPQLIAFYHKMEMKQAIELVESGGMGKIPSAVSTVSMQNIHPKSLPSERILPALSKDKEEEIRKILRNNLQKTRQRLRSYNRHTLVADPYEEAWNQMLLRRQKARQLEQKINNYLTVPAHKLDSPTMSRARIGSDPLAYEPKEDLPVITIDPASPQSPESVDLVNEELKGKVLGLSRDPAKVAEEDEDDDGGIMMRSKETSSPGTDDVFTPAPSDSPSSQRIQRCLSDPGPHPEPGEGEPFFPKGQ
Cytochrome P450 2C19, sequence (P33261 whole entry): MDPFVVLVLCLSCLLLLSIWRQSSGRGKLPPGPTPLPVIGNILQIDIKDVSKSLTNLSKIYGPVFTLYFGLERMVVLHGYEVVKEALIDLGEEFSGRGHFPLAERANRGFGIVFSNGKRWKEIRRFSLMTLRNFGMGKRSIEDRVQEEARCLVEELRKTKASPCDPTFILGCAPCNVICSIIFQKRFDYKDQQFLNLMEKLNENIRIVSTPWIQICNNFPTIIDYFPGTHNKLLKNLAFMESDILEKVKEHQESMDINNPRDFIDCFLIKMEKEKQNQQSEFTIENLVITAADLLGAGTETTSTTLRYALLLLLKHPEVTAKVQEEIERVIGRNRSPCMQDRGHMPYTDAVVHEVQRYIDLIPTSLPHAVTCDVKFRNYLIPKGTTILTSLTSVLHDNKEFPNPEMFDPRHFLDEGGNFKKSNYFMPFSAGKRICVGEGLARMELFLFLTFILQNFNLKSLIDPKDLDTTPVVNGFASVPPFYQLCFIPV
Cytochrome P450 2C9, sequence (P11712 whole entry): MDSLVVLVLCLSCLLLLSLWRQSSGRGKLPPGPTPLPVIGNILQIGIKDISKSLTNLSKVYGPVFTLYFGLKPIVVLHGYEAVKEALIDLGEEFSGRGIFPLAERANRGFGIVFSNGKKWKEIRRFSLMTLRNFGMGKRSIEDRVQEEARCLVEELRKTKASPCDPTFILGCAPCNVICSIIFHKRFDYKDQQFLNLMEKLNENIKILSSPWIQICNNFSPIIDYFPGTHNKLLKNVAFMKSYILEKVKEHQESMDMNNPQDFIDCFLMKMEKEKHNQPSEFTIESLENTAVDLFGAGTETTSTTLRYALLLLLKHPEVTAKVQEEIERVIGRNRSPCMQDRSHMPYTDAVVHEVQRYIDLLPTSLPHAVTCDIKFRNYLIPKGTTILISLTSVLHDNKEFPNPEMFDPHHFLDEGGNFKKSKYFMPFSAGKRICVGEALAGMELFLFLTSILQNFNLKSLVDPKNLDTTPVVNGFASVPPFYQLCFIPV
Voltage-gated inwardly rectifying potassium channel KCNH2, sequence (Q12809 whole entry): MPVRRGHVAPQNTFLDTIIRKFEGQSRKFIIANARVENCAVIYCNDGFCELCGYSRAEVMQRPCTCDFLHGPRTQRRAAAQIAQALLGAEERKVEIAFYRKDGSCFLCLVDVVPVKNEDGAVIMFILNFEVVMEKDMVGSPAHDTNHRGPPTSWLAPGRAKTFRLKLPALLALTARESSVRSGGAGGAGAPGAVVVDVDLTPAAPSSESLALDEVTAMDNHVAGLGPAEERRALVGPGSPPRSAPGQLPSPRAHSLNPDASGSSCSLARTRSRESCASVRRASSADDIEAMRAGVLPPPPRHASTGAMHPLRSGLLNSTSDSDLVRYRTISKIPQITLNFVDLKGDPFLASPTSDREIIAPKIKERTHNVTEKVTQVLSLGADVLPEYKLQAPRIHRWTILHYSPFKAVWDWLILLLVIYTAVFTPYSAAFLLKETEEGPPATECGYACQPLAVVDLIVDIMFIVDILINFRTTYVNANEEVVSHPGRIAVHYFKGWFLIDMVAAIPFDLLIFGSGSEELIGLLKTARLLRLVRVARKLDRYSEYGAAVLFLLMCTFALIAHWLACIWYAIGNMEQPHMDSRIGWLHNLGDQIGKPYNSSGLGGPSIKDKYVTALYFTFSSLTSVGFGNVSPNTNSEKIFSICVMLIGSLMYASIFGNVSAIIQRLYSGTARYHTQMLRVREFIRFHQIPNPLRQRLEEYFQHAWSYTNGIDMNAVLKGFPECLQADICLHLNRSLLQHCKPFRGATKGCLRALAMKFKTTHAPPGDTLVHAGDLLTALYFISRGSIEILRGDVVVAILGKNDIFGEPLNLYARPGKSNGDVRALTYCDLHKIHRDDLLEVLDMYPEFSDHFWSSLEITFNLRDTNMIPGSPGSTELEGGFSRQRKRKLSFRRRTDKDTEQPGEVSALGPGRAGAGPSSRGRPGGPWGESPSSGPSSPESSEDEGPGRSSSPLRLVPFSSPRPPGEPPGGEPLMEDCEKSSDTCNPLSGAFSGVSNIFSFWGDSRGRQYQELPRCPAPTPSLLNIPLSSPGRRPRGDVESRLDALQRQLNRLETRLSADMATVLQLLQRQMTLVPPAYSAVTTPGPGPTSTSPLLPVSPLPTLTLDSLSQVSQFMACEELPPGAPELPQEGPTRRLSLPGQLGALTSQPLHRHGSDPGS
Cytochrome P450 2D6, sequence (P10635 whole entry): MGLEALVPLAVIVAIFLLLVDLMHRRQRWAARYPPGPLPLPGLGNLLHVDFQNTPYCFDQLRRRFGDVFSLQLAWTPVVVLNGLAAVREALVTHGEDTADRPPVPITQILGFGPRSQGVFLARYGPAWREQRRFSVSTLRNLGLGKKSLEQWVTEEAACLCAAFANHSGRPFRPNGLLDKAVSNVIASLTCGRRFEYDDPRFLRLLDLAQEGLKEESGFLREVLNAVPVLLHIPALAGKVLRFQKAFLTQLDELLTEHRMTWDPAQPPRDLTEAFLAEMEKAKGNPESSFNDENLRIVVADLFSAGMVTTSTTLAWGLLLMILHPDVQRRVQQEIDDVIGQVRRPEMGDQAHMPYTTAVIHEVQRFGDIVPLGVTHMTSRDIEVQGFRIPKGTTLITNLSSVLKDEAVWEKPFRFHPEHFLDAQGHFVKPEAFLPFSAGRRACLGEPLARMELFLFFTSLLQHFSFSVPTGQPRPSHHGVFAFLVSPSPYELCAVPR

Regarding `CCC(=O)N1CCC(c2cc(C)c(C(=O)NC(=N)N)cc2S(C)(=O)=O)CC1`, in series [1], the MRT came to 0.3 h. The CL in the series with Rattus norvegicus came out at 54%. Further, the IC50 in [2] stood at 0.015 µM. Moreover, in series [3], the Vd was 0.95 L/kg. For the same compound, in [4], the bioavailability was determined as 1%. The Ratio in the series on Caco-2 is recorded as 14.

As for `CC(=O)N1CCC(c2ccc(C(=O)NC(=N)N)cc2C(F)(F)F)CC1` [BI 9627], the Activity result in the series on Salmonella typhimurium [5] was “Non-toxic”; with Escherichia coli [6] it was “Non-toxic”; in the series with Heart [7], 36%; in the series on Salmonella typhimurium [9] it was “Non-toxic”; in the series with Salmonella typhimurium [10], “Non-toxic”; in the series with Escherichia coli [11] it was “Non-toxic”. Besides, the Activity entry is recorded as “Non-toxic” in the series with HeLa; 100% in the series with Heart [13]; “Non-toxic” in the series on Salmonella typhimurium [14]; “Non-toxic” in the series on Salmonella typhimurium [15]; “Non-toxic” in the series with Salmonella typhimurium [17]; “Non-toxic” in the series on U-937. Further, the Activity entry is given as “Non-toxic” in the series with Salmonella typhimurium [20], “Non-toxic” in the series on Salmonella typhimurium [24] and “Not Active” on Cytochrome P450 3A4 [26]. For the same compound, the Papp in [8] was not below 2 ×10⁻⁶ cm/s. Moreover, the bioavailability is 33% in [12] and 73% in series [4]. Further, the MRT came out at 3.2 h in series [1] and 6.2 h in series [22]. Besides, the CL in the series with Canis familiaris is 13%; in the series on Rattus norvegicus it was 5.7%. For the same compound, the hepatic extraction ratio at 1 h, 1 µM is less than 0.11 in series [16] and 0.11 in series [21]. For the same compound, the IC50 is more than 30 µM at Cytochrome P450 2C19; 0.006 µM in series [2]; more than 30 µM against Cytochrome P450 2C9; more than 30 µM against Cytochrome P450 3A4 [23]; more than 30 µM against Cytochrome P450 2D6; more than 30 µM in [25]. Further, the figures for the Vd in series [18] and in series [3] were 1.4 L/kg and 0.76 L/kg, respectively. Moreover, the inhibition entry in series [19] was “inactive”.
